Legend:
Type in all cases: functional
MDA-MB-435 [1] = experiment: Cytotoxicity against human MDA-MB-435 cells assessed as cell growth at 10 uM after 48 hrs by SRB assay; conditions: MDA-MB-435, 48 h, read-out: Activity
Procedure, shortened: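 NCI single-dose screen at 10 µM. Cells were incubated 48 h and the end point was read by sulforhodamine B protein staining. Results are given as percent growth of treated cells relative to untreated controls. Growth of 32% or less was counted as active.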

SR = experiment: Cytotoxicity against human SR cells after 48 hrs by SRB assay
Procedure, shortened: (§1)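 Cells were grown in RPMI 1640 with 5% FBS and 2 mM L-glutamine, then held 24 h at 37 °C and 5% CO2 before dosing. TCA-fixed time-zero plates were kept. Compound was dissolved in DMSO and given at five 10-fold dilutions for 48 h. Cells were fixed with cold TCA (10% final), stained with 0.4% SRB and read at 515 nm. GI50, TGI and LC50 came from Ti/Tz/control growth formulas.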

HOP-62 = experiment: Cytotoxicity against human HOP62 cells after 48 hrs by SRB assay; conditions: HOP-62, 48 h
Procedure, shortened: (§2)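 Five-dose NCI-60 panel screen: cells grown in RPMI 1640 with 5% FBS and 2 mM L-glutamine, preincubated 24 h at 37 °C, 5% CO2. Five 10-fold dilutions, 0.01–100 µM, applied for 48 h. Fixed with cold TCA (10% final), stained with 0.4% SRB, absorbance read at 515 nm. GI50, TGI and LC50 were taken from log concentration versus % growth curves using time-zero plates.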

NCI-H226 = experiment: Cytotoxicity against human NCI-H226 cells after 48 hrs by SRB assay; conditions: NCI-H226, 48 h; procedure, shortened: as §2
KM12 = experiment: Cytotoxicity against human KM12 cells after 48 hrs by SRB assay; conditions: KM12, 48 h; procedure, shortened: as §2
SW-620 = experiment: Cytotoxicity against human SW620 cells after 48 hrs by SRB assay; conditions: SW-620, 48 h; procedure, shortened: as §1
SF-539 = experiment: Cytotoxicity against human SF539 cells after 48 hrs by SRB assay; conditions: SF-539, 48 h; procedure, shortened: as §2
U-251 = experiment: Cytotoxicity against human U251 cells after 48 hrs by SRB assay; conditions: U-251, 48 h; procedure, shortened: as §1
MDA-MB-435 [2] = experiment: Cytotoxicity against human MDA-MB-435 cells after 48 hrs by SRB assay; conditions: MDA-MB-435, 48 h; procedure, shortened: as §2
SK-MEL-28 = experiment: Cytotoxicity against human SK-MEL-28 cells after 48 hrs by SRB assay; conditions: SK-MEL-28, 48 h; procedure, shortened: as §2
UACC-62 = experiment: Cytotoxicity against human UACC62 cells after 48 hrs by SRB assay; conditions: UACC-62, 48 h; procedure, shortened: as §1
OVCAR-4 = experiment: Cytotoxicity against human OVCAR4 cells after 48 hrs by SRB assay; conditions: OVCAR-4, 48 h; procedure, shortened: as §2
NCI/ADR-RES = experiment: Cytotoxicity against human NCI/ADR-RES cells after 48 hrs by SRB assay; procedure, shortened: as §2
SK-OV-3 = experiment: Cytotoxicity against human SKOV3 cells after 48 hrs by SRB assay; conditions: SK-OV-3, 48 h; procedure, shortened: as §2
786-0 = experiment: Cytotoxicity against human 786-0 cells after 48 hrs by SRB assay; conditions: 786-0, 48 h; procedure, shortened: as §2
A498 = experiment: Cytotoxicity against human A498 cells after 48 hrs by SRB assay; conditions: A498, 48 h; procedure, shortened: as §2
ACHN = experiment: Cytotoxicity against human ACHN cells after 48 hrs by SRB assay; procedure, shortened: as §2
CAKI-1 = experiment: Cytotoxicity against human Caki1 cells after 48 hrs by SRB assay; conditions: CAKI-1, 48 h; procedure, shortened: as §2
SN12C = experiment: Cytotoxicity against human SN12C cells after 48 hrs by SRB assay; procedure, shortened: as §1
DU-145 = experiment: Cytotoxicity against human DU145 cells after 48 hrs by SRB assay; conditions: DU-145, 48 h; procedure, shortened: as §2
MDA-MB-468 = experiment: Cytotoxicity against human MDA-MB-468 cells after 48 hrs by SRB assay; conditions: MDA-MB-468, 48 h; procedure, shortened: as §2
[3] = read-out: LC50 (the source's name)
[4] = read-out: pLC50 (the source's name) (converted)

Nc1cc(Br)c(-c2nnc(CCC(=O)c3nc4ccccc4[nH]3)o2)c(Br)c1
growth at 10 µM (MDA-MB-435 [1]): 5.71%
GI50 (SR): 4.17 µM
CC50 (SR; [3]): > 100 µM
TGI (SR; read-out: TGI): > 100 µM
CC50 (SR; [4]): > 100 µM
TGI (SR; read-out: pTGI): > 100 µM
GI50 (HOP-62): 23.4 µM
CC50 (HOP-62; [3]): > 100 µM
TGI (HOP-62; read-out: TGI): > 100 µM
CC50 (HOP-62; [4]): > 100 µM
TGI (HOP-62; read-out: pTGI): > 100 µM
GI50 (NCI-H226): 22.4 µM
CC50 (NCI-H226; [3]): > 100 µM
TGI (NCI-H226; read-out: TGI): > 100 µM
CC50 (NCI-H226; [4]): > 100 µM
TGI (NCI-H226; read-out: pTGI): > 100 µM
GI50 (KM12): 3.72 µM
CC50 (KM12; [3]): > 100 µM
TGI (KM12; read-out: TGI): 18 µM
CC50 (KM12; [4]): > 100 µM
TGI (KM12; read-out: pTGI (converted)): 18.2 µM
GI50 (SW-620): 3.31 µM
CC50 (SW-620; [3]): > 100 µM
TGI (SW-620; read-out: TGI): > 100 µM
CC50 (SW-620; [4]): > 100 µM
TGI (SW-620; read-out: pTGI): > 100 µM
GI50 (SF-539): 17.4 µM
CC50 (SF-539; [3]): > 100 µM
TGI (SF-539; read-out: TGI): 60.8 µM
CC50 (SF-539; [4]): > 100 µM
TGI (SF-539; read-out: pTGI (converted)): 60.3 µM
GI50 (U-251): 3.47 µM
CC50 (U-251; [3]): > 100 µM
TGI (U-251; read-out: TGI): > 100 µM
CC50 (U-251; [4]): > 100 µM
TGI (U-251; read-out: pTGI): > 100 µM
GI50 (MDA-MB-435 [2]): 1.55 µM
CC50 (MDA-MB-435 [2]; [3]): 8.83 µM
TGI (MDA-MB-435 [2]; read-out: TGI): 3.71 µM
CC50 (MDA-MB-435 [2]; [4]): 8.91 µM
TGI (MDA-MB-435 [2]; read-out: pTGI (converted)): 3.72 µM
GI50 (SK-MEL-28): 6.31 µM
CC50 (SK-MEL-28; [3]): > 100 µM
TGI (SK-MEL-28; read-out: TGI): 79 µM
CC50 (SK-MEL-28; [4]): > 100 µM
TGI (SK-MEL-28; read-out: pTGI (converted)): 79.4 µM
GI50 (UACC-62): 5.37 µM
CC50 (UACC-62; [3]): > 100 µM
TGI (UACC-62; read-out: TGI): > 100 µM
CC50 (UACC-62; [4]): > 100 µM
TGI (UACC-62; read-out: pTGI): > 100 µM
GI50 (OVCAR-4): 5.5 µM
LC50 (OVCAR-4; read-out: LC50): > 100 µM
TGI (OVCAR-4; read-out: TGI): 78.2 µM
LC50 (OVCAR-4; read-out: pLC50 (converted)): > 100 µM
TGI (OVCAR-4; read-out: pTGI (converted)): 77.6 µM
GI50 (NCI/ADR-RES): 22.4 µM
CC50 (NCI/ADR-RES; [3]): > 100 µM
TGI (NCI/ADR-RES; read-out: TGI): > 100 µM
CC50 (NCI/ADR-RES; [4]): > 100 µM
TGI (NCI/ADR-RES; read-out: pTGI): > 100 µM
GI50 (SK-OV-3): 22.4 µM
LC50 (SK-OV-3; read-out: LC50): > 100 µM
TGI (SK-OV-3; read-out: TGI): 80.5 µM
LC50 (SK-OV-3; read-out: pLC50 (converted)): > 100 µM
TGI (SK-OV-3; read-out: pTGI (converted)): 81.3 µM
GI50 (786-0): 20.9 µM
LC50 (786-0; read-out: LC50): > 100 µM
TGI (786-0; read-out: TGI): 61.7 µM
LC50 (786-0; read-out: pLC50 (converted)): > 100 µM
TGI (786-0; read-out: pTGI (converted)): 61.7 µM
GI50 (A498): 0.661 µM
CC50 (A498; [3]): > 100 µM
TGI (A498; read-out: TGI): 10.5 µM
CC50 (A498; [4]): > 100 µM
TGI (A498; read-out: pTGI (converted)): 10.5 µM
GI50 (ACHN): 47.9 µM
LC50 (ACHN; read-out: LC50): > 100 µM
TGI (ACHN; read-out: TGI): > 100 µM
LC50 (ACHN; read-out: pLC50 (converted)): > 100 µM
TGI (ACHN; read-out: pTGI): > 100 µM
GI50 (CAKI-1): 20 µM
LC50 (CAKI-1; read-out: LC50): > 100 µM
TGI (CAKI-1; read-out: TGI): > 100 µM
LC50 (CAKI-1; read-out: pLC50 (converted)): > 100 µM
TGI (CAKI-1; read-out: pTGI): > 100 µM
GI50 (SN12C): 29.5 µM
CC50 (SN12C; [3]): > 100 µM
TGI (SN12C; read-out: TGI): > 100 µM
CC50 (SN12C; [4]): > 100 µM
TGI (SN12C; read-out: pTGI): > 100 µM
GI50 (DU-145): 5.37 µM
LC50 (50% lethal concentration) (DU-145; read-out: LC50): > 100 µM
TGI (DU-145; read-out: TGI): 53.5 µM
LC50 (50% lethal concentration) (DU-145; read-out: pLC50 (converted)): > 100 µM
TGI (DU-145; read-out: pTGI (converted)): 53.7 µM
GI50 (MDA-MB-468): 1.95 µM
LC50 (MDA-MB-468; read-out: LC50): > 100 µM
TGI (MDA-MB-468; read-out: TGI): 6.97 µM
LC50 (MDA-MB-468; read-out: pLC50 (converted)): > 100 µM
TGI (MDA-MB-468; read-out: pTGI (converted)): 6.92 µM
